Substrate in series [1]: NC(=O)c1cc(N2CC2)c([N+](=O)[O-])cc1[N+](=O)[O-]
The series is described as follows: (§1) Substrate activity at Staphylococcus saprophyticus nitroreductase assessed as Km using NADPH as cofactor in presence of Tris-Cl buffer at pH 7.5 by spectrophotometric method. Type of series: ADME. The gist of the method:
(§2)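 Michaelis–Menten parameters for recombinant Ssap-NtrB were measured spectrophotometrically at 25 °C in 25 mM Tris-Cl buffer pH 7.5 containing 5% DMSO as cosolvent.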

Substrate in series [2]: CCN(C(C)=O)c1cc([N+](=O)[O-])cc([N+](=O)[O-])c1
Described as §1. In kind it is ADME. A digest of the protocol:
as §2

Substrate in series [3]: NC(=O)c1cc(N2CC2)c([N+](=O)[O-])cc1[N+](=O)[O-]
The series can be described thus: (§3) Substrate activity at Escherichia coli nitroreductase nfsB assessed as Kcat using NADH as cofactor at […] in Tris-Cl buffer at pH 7.5 by spectrophotometric method.

Substrate in series [4]: CS(=O)(=O)OCCN(CCBr)c1c(C(=O)NCCO)cc([N+](=O)[O-])cc1[N+](=O)[O-]
Described as §3.

Substrate in series [5]: NC(=O)c1cc(N(CCCl)CCCl)c([N+](=O)[O-])cc1[N+](=O)[O-]
The series is described as §3.

Substrate in series [6]: NC(=O)c1cc(N2CC2)c([N+](=O)[O-])cc1[N+](=O)[O-]
The series can be described thus: (§4) Substrate activity at Escherichia coli nitroreductase nfsB assessed as Km using NADH as cofactor in Tris-Cl buffer at pH 7.5 by spectrophotometric method. Type of series: ADME.

Substrate in series [7]: CS(=O)(=O)OCCN(CCBr)c1c(C(=O)NCCO)cc([N+](=O)[O-])cc1[N+](=O)[O-]
The description is as §4. Type of series: ADME.

B1: Putative nitroreductase (Staphylococcus saprophyticus subsp. saprophyticus ATCC 15305 = NCTC 7292) (protein)
chain: MINNNFEEILMNRKSVKVFDEQVKIPKAEMDEMIKKATTAPSSVNMQPWRFLVVESDEGKDTLRPLIRFNTRQNDSSAAMVVIFGDMKSQTNAEEIYGNAVKHDLMPEEVKQEMLKKVIPLYDNAPKEQMNDIVKIDSSLAAMQFMLVAKAHGYDTNPIGGFESDQIADAFGIDSERYVPVLIVAIGKAKNPAHGSYRLPTETVTKYV
In general, Km refers to the substrate concentration at which the rate is half of its maximum. One may read the kcat as the number of substrate molecules converted per active site and unit of time at saturation. Usually kcat/Km stands for the turnover number divided by the Michaelis constant. With B1, in series [1], the Km is 1070 µM, the kcat was found to be 2.26 s⁻¹ and the kcat/Km came out at 2120 M⁻¹ s⁻¹. Further, the Km in series [2] came to 96.9 µM.

B2: Oxygen-insensitive NAD(P)H nitroreductase (Escherichia coli K-12), P38489 (protein)
chain: MDIISVALKRHSTKAFDASKKLTPEQAEQIKTLLQYSPSSTNSQPWHFIVASTEEGKARVAKSAAGNYVFNERKMLDASHVVVFCAKTAMDDVWLKLVVDQEDADGRFATPEAKAANDKGRKFFADMHRKDLHDDAEWMAKQVYLNVGNFLLGVAALGLDAVPIEGFDAAILDAEFGLKEKGYTSLVVVPVGHHSVEDFNATLPKSRLPQNITLTEV
As to B2, the catalytic constant (kcat) in series [3] amounted to 62 s⁻¹; in series [4] it was 60 s⁻¹; in series [5], 26.4 s⁻¹.

B3: Oxygen-insensitive NAD(P)H nitroreductase (Escherichia coli K-12) (protein)
chain: B2 chain
B3: the Km in series [6] is 11000 µM; in series [7], 4500 µM. In addition, the kcat/Km in series [6] came to 5600 M⁻¹ s⁻¹; in series [7] it was 13000 M⁻¹ s⁻¹.

(Values after ChEMBL document CHEMBL4393661, “PRODRUGS FOR NITROREDUCTASE BASED CANCER THERAPY- 2: Novel amide/Ntr combinations targeting PC3 cancer cells” (Eur J Med Chem, 2019).)
